Measurements as given in ChEMBL document CHEMBL1145518, “Potent immune-modulating and anticancer effects of NKT cell stimulatory glycolipids” (2007).
Activity calls are given as the source filed them. The rule behind the calls is not given here.

Key:
[1] = system: Mus musculus; assay: Induction of IL2 secretion in BALB/c mouse serum at 2 ug, iv after 2 hrs relative to control; format: functional
Method in brief: (§1)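 BALB/c mice received an i.v. injection of 100 μl of glycolipid diluted to 20 μg/ml in saline from DMSO stock, with 1% DMSO as vehicle. Serum cytokines/chemokines were measured at 2 and 18 h after injection.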

[2] = Induction of IL12p70 secretion in human CD161+ CD3+ NKT cells at 10 ug/ml after 18 hrs relative to basal level; format: functional
Method in brief: (§2)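 Human Vα24i NKT cell lines were expanded for 10 days on irradiated (3,000 rad) autologous immature DCs with 10 units/ml IL-2. The cells (1 × 10^5) were cocultured with 5 × 10^4 irradiated immature CD14+ DCs plus glycolipid at 10 μg/ml. Supernatants were collected at 18 h and read on a 22-plex Luminex bead panel. Triplicates, mean ± SD.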

[3] = Induction of TNFalpha secretion in human CD161+ CD3+ NKT cells at 10 ug/ml after 18 hrs relative to basal level; format: functional; method in brief: as §2
[4] = system: Mus musculus; assay: Induction of IL6 secretion in BALB/c mouse serum at 2 ug, iv after 2 hrs relative to control; format: functional; method in brief: as §1
[5] = system: NKT; assay: Stimulation of cell expansion of human invariant CD161+/ Valpha24+/ CD56+/ CD3+ NKT cells by flow cytometry method; format: functional, cell-based
Method in brief: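 CD56+ NK/NKT mixtures (2 × 10^6) were isolated from human leukopaks with anti-CD56 microbeads. They were cocultured with 4 × 10^5 autologous immature CD14+ DCs pulsed with glycolipid at 3 μg/ml, or with 0.3% DMSO, on day 2 for 18 h. Suspension cells were then transferred and kept in 100 units/ml IL-2 with fresh medium every 3 days. On day 9, CD161+/Vα24TCR+ cells were gated by flow cytometry and total Vα24i NKT cells counted. Triplicates, mean ± SD.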

[6] = Induction of MIPalpha secretion in human CD161+ CD3+ NKT cells at 10 ug/ml after 18 hrs relative to basal level; format: functional; method in brief: as §2
[7] = Induction of IL13 secretion in human CD161+ CD3+ NKT cells at 10 ug/ml after 18 hrs relative to basal level; format: functional; method in brief: as §2
[8] = system: HeLa; assay: Activation of TCR in human HeLa cells overexpressing CD1d assessed as increase in ERK1/2 phosphorylation; format: cell-based
Method in brief: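 Human HeLa, HeLa-CD1d or autologous immature DCs were loaded with glycolipid at 10 μg/ml, or DMSO, for 2 h. Then 3 × 10^5 naïve CD161+/CD3+ NKT cells were added; these were bead-isolated and kept in 100 units/ml IL-2. After 5–10 min the cells were washed and lysed at 4°C. Phospho-CD3ε, ERK1/2 (Thr-185/Tyr-187) and CREB (Ser-133) were read by Luminex bead assay as median fluorescence normalized to total protein, expressed as fold over 1% DMSO.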

[9] = system: TC1; assay: Antitumor activity in TC1 cells xenografted C57BL/6 mouse assessed as suppression of tumor growth at 2 ug, iv; format: functional, cell-based
Method in brief: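 C57BL/6 mice (n = 5/group) were inoculated i.v. with TC-1 lung cancer cells. They were then treated i.v. with 2 μg glycolipid per mouse, or 100 μl of 1% DMSO, twice weekly for 4 weeks. Kaplan–Meier survival and body weight were followed, with tumor-free mice as an additional control.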

[10] = system: Mus musculus; assay: Activation of B cells in BALB/c mouse at 2 ug, iv after 72 hrs by flow cytometry; format: functional, organism-based
[11] = Promotion of maturation of human dendritic cells assessed as increase in CD40 expression at 3 ug/ml after 48 hrs; format: functional, cell-based; details: Dendritic cell
Method in brief: (§3)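 Immature DCs were derived from leukopak CD14+ cells by 2 days in 300 units/ml GM-CSF plus 100 units/ml IL-4. DCs (2 × 10^6) were incubated with glycolipid at 3 μg/ml or vehicle for 48 h. Surface CD40, CD80, CD83, CD86 and HLA-DR were measured by flow cytometry as mean fluorescence intensity.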

[12] = Promotion of maturation of human dendritic cells assessed as increase in HLA-DR expression at 3 ug/ml after 48 hrs; format: functional, cell-based; details: Dendritic cell; method in brief: as §3
[13] = system: Mus musculus; assay: Activation of natural killer cells in BALB/c mouse at 2 ug, iv after 72 hrs by flow cytometry; format: functional, organism-based
Method in brief: (§4)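 BALB/c mice (n = 4/group) were given 100 μl of glycolipid at 20 μg/ml in saline i.v., or 100 μl of 1% DMSO. Spleens were harvested after 72 h and splenocyte subsets counted by flow cytometry: mature DCs as CD11c+/CD80+/CD86+, activated NK as U5A2-13Ag+/CD3−/CD69+, activated NKT as U5A2-13Ag+/CD3+/CD69+. Assays were run in duplicate, mean ± SD.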

[14] = system: Mus musculus; assay: Activation of NKT cells in BALB/c mouse at 2 ug, iv after 72 hrs by flow cytometry; format: functional, organism-based; method in brief: as §4
[15] = Promotion of maturation of human dendritic cells assessed as increase in CD80 expression at 3 ug/ml after 48 hrs; format: functional, cell-based; details: Dendritic cell; method in brief: as §3
[16] = Promotion of maturation of human dendritic cells assessed as increase in CD86 expression at 3 ug/ml after 48 hrs; format: functional, cell-based; details: Dendritic cell; method in brief: as §3
[17] = Promotion of maturation of human dendritic cells assessed as increase in CD83 expression at 3 ug/ml after 48 hrs; format: functional, cell-based; details: Dendritic cell; method in brief: as §3

Row | SMILES | Activity [1] | Activity [2] | Activity [3] | Activity [4] | Activity [5] | Activity [6] | Activity [7] | Activity [8] | Activity [9] | Activity [10] | Activity [11] | Activity [12] | Activity [13] | Activity [14] | Activity [15] | Activity [16] | Activity [17]
1 | CCCCCCCCCCCCCCCCCCCCCCCCCC(=O)N[C@@H](CO[C@H]1O[C@H](CO)[C@H](O)[C@H](O)[C@H]1O)[C@H](O)[C@H](O)CCCCCCCCCCCCCC [RGI-7000] | 58.9 | 1.8 | 7.7 | 5.5 | Active | 2.9 | 1.8 | 6.6 | Active | Active |  |  |  |  |  |  | 
2 | CCCCCCCCCCCCCCCCCCCCCCCCCC(=O)N[C@@H](CO[C@H]1O[C@H](CO)[C@H](O)[C@H](O)[C@H]1O)[C@H](O)[C@H](O)CCc1ccccc1 | 75.3 | 3.2 | 7.6 | 6.3 |  | 3.6 | 2.3 | 6.6 | Active |  | Active | Active | Active | Active | Active | Active | Active
